Experimental data taken from ChEMBL document CHEMBL3351726 (J Med Chem, 2014).
Residues, ends and D or L forms follow the SMILES beside them.

Legend:
[1] = Retention time of the compound measured over 30 mins at flow rate of 1 mL/min by HPLC; format: physicochemical; conditions: 0.5 h
How it was run: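 Reversed-phase analytical HPLC or LC−MS on a SymmetryShield RP18 column (5 μm, 4.6 × 150 mm). Gradient 10−60% B over 30 min at 1 mL/min; A = 0.1% TFA in water, B = 0.1% TFA in acetonitrile.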

[2] = system: HEK293; test: Selectivity ratio of IC50 for rat Nav1.2 expressed in HEK-293 cells to IC50 for human Nav1.7 expressed in HEK-293 cells; format: cell-based
[3] = Retention time of the compound measured over 15 mins at flow rate of 1 mL/min by HPLC

Compound	Retention_time [1]	Ratio IC50 [2]	Retention_time [3]
[H][C@]12CSSC[C@@H](C(=O)N[C@@H](CCCCN)C(=O)N[C@@H](CCCCN)C(=O)N[C@@H](CCCCN)C(=O)N[C@@](C)(CC(C)C)C(=O)N[C@@H](Cc3c[nH]c4ccccc34)C(=O)O)NC(=O)[C@H](Cc3c[nH]c4ccccc34)NC(=O)[C@H](CC(C)C)NC(=O)[C@H](CCCNC(=N)N)NC(=O)[C@]3([H])CSSC[C@]([H])(NC(=O)[C@]([H])([C@@H](C)O)NC(=O)[C@H](Cc4c[nH]c5ccccc45)NC(=O)[C@H](CCSC)NC(=O)[C@H](Cc4c[nH]c5ccccc45)NC(=O)[C@H](CCCCN)NC(=O)[C@H](CCC(N)=O)NC(=O)[C@@H](NC(=O)[C@@H](N)Cc4ccc(O)cc4)CSSC[C@]([H])(NC1=O)C(=O)N[C@@H](CCC(=O)O)C(=O)NCC(=O)N[C@@H](CC(C)C)C(=O)N[C@@H](C(C)C)C(=O)N3)C(=O)N[C@@H](CC(=O)O)C(=O)N[C@@H](CO)C(=O)N[C@@H](C)C(=O)N[C@@H](CCCNC(=N)N)C(=O)N[C@@H](CCCCN)C(=O)N2 (HELM PEPTIDE1{Y.C.Q.K.W.M.W.T.C.D.S.A.R.K.C.C.E.G.L.V.C.R.L.W.C.K.K.K.[CC(C)C[C@](C)(N[*:1])C(=O)[*:2]].W}$PEPTIDE1,PEPTIDE1,2:R3-16:R3|PEPTIDE1,PEPTIDE1,9:R3-21:R3|PEPTIDE1,PEPTIDE1,15:R3-25:R3$$$V2.0)	15.29 min	3.5	9.28 min
CSCC[C@@H]1NC(=O)[C@H](Cc2c[nH]c3ccccc23)NC(=O)[C@H](CCCCN)NC(=O)[C@H](CCC(N)=O)NC(=O)[C@@H](NC(=O)[C@@H](N)Cc2ccc(O)cc2)CSSC[C@@H]2NC(=O)[C@@H]3CSSC[C@@H](C(=O)N[C@@H](CCCCN)C(=O)N[C@@H](CCCCN)C(=O)N[C@@H](CCCCN)C(=O)N[C@@H](CC(C)C)C(=O)N[C@@H](Cc4c[nH]c5ccccc45)C(=O)O)NC(=O)[C@H](Cc4c[nH]c5ccccc45)NC(=O)[C@H](CC(C)C)NC(=O)[C@H](CCCNC(=N)N)NC(=O)[C@H](CSSC[C@H](NC(=O)[C@H]([C@@H](C)O)NC(=O)[C@H](Cc4c[nH]c5ccccc45)NC1=O)C(=O)N[C@@H](CC(=O)O)C(=O)N[C@@H](CO)C(=O)N[C@@H](CCC(=O)O)C(=O)N[C@@H](CCCNC(=N)N)C(=O)N[C@@H](CCCCN)C(=O)N3)NC(=O)[C@H](C(C)C)NC(=O)[C@H](CC(C)C)NC(=O)CNC(=O)[C@H](CCC(=O)O)NC2=O	15.44 min	26	9.87 min
CC[C@H](C)[C@H](NC(=O)[C@](C)(CC(C)C)NC(=O)[C@H](CCCCN)NC(=O)[C@H](CCCCN)NC(=O)[C@H](CCCCN)NC(=O)[C@@H]1CSSC[C@@H]2NC(=O)[C@H](CCCCN)NC(=O)[C@H](CCCNC(=N)N)NC(=O)[C@H](C)NC(=O)[C@H](CO)NC(=O)[C@H](CC(=O)O)NC(=O)[C@@H]3CSSC[C@H](NC(=O)[C@H](C(C)C)NC(=O)[C@H](CC(C)C)NC(=O)CNC(=O)[C@H](CCC(=O)O)NC(=O)[C@H](CSSC[C@H](NC(=O)[C@@H](N)Cc4ccc(O)cc4)C(=O)N[C@@H](CCC(N)=O)C(=O)N[C@@H](CCCCN)C(=O)N[C@@H](Cc4c[nH]c5ccccc45)C(=O)N[C@@H](CCSC)C(=O)N[C@@H](Cc4c[nH]c5ccccc45)C(=O)N[C@@H]([C@@H](C)O)C(=O)N3)NC2=O)C(=O)N[C@@H](CCCNC(=N)N)C(=O)N[C@@H](CC(C)C)C(=O)N[C@@H](Cc2c[nH]c3ccccc23)C(=O)N1)C(=O)O (HELM PEPTIDE1{Y.C.Q.K.W.M.W.T.C.D.S.A.R.K.C.C.E.G.L.V.C.R.L.W.C.K.K.K.[CC(C)C[C@](C)(N[*:1])C(=O)[*:2]].I}$PEPTIDE1,PEPTIDE1,2:R3-16:R3|PEPTIDE1,PEPTIDE1,9:R3-21:R3|PEPTIDE1,PEPTIDE1,15:R3-25:R3$$$V2.0)	14.87 min	34.2	9.03 min
CC[C@H](C)[C@H](NC(=O)[C@@H](NC(=O)[C@H](CCCCN)NC(=O)[C@H](CCCCN)NC(=O)[C@@H]1CSSC[C@@H]2NC(=O)[C@H](CCCCN)NC(=O)[C@H](CCCNC(=N)N)NC(=O)[C@H](CCC(=O)O)NC(=O)[C@H](CO)NC(=O)[C@H](CC(=O)O)NC(=O)[C@@H]3CSSC[C@H](NC(=O)[C@H](C(C)C)NC(=O)[C@H](CCSC)NC(=O)CNC(=O)[C@H](CCC(=O)O)NC(=O)[C@H](CSSC[C@H](NC(=O)[C@@H](N)Cc4ccc(O)cc4)C(=O)N[C@@H](CCC(N)=O)C(=O)N[C@@H](CCCCN)C(=O)N[C@@H](Cc4c[nH]c5ccccc45)C(=O)N[C@@H](CCSC)C(=O)N[C@@H](Cc4c[nH]c5ccccc45)C(=O)N[C@@H]([C@@H](C)O)C(=O)N3)NC2=O)C(=O)N[C@@H](CCCNC(=N)N)C(=O)N[C@@H](CC(C)C)C(=O)N[C@@H](Cc2c[nH]c3ccccc23)C(=O)N1)[C@@H](C)CC)C(=O)O	18.47 min	2	9.44 min
[H][C@]12CSSC[C@@H](C(=O)N[C@@H](CCCCN)C(=O)N[C@@H](CCCCN)C(=O)N[C@@H](CCCCN)C(=O)N(C)[C@@H](CC(C)C)C(=O)N[C@H](C(=O)O)[C@@H](C)CC)NC(=O)[C@H](Cc3c[nH]c4ccccc34)NC(=O)[C@H](CC(C)C)NC(=O)[C@H](CCCNC(=N)N)NC(=O)[C@]3([H])CSSC[C@]([H])(NC(=O)[C@]([H])([C@@H](C)O)NC(=O)[C@H](Cc4c[nH]c5ccccc45)NC(=O)[C@H](CCSC)NC(=O)[C@H](Cc4c[nH]c5ccccc45)NC(=O)[C@H](CCCCN)NC(=O)[C@H](CCC(N)=O)NC(=O)[C@@H](NC(=O)[C@@H](N)Cc4ccc(O)cc4)CSSC[C@]([H])(NC1=O)C(=O)N[C@@H](CCC(=O)O)C(=O)NCC(=O)N[C@@H](CC(C)C)C(=O)N[C@@H](C(C)C)C(=O)N3)C(=O)N[C@@H](CC(=O)O)C(=O)N[C@@H](CO)C(=O)N[C@@H](C)C(=O)N[C@@H](CCCNC(=N)N)C(=O)N[C@@H](CCCCN)C(=O)N2 (HELM PEPTIDE1{Y.C.Q.K.W.M.W.T.C.D.S.A.R.K.C.C.E.G.L.V.C.R.L.W.C.K.K.K.[meL].I}$PEPTIDE1,PEPTIDE1,2:R3-16:R3|PEPTIDE1,PEPTIDE1,9:R3-21:R3|PEPTIDE1,PEPTIDE1,15:R3-25:R3$$$V2.0)	14.4 min	2.8	8.79 min
[H][C@]12CSSC[C@@H](C(=O)N[C@@H](CCCCN)C(=O)N[C@@H](CCCCN)C(=O)N[C@H](C(=O)N[C@H](C(=O)O)[C@@H](C)CC)[C@@H](C)CC)NC(=O)[C@H](Cc3c[nH]c4ccccc34)NC(=O)[C@H](CC(C)C)NC(=O)[C@H](CCCNC(=N)N)NC(=O)[C@]3([H])CSSC[C@]([H])(NC(=O)[C@]([H])([C@@H](C)O)NC(=O)[C@H](Cc4c[nH]c5ccccc45)NC(=O)[C@H](CCSC)NC(=O)[C@H](Cc4c[nH]c5ccccc45)NC(=O)[C@H](CCCCN)NC(=O)[C@H](CCC(N)=O)NC(=O)[C@@H](NC(=O)[C@@H](N)Cc4ccc(O)cc4)CSSC[C@]([H])(NC1=O)C(=O)N[C@@H](CCC(=O)O)C(=O)NCC(=O)N[C@@H](CC(C)C)C(=O)N[C@@H](C(C)C)C(=O)N3)C(=O)N[C@@H](CC(=O)O)C(=O)N[C@@H](CO)C(=O)N[C@@H](C)C(=O)N[C@@H](CCCNC(=N)N)C(=O)N[C@@H](CCCCN)C(=O)N2 (HELM PEPTIDE1{Y.C.Q.K.W.M.W.T.C.D.S.A.R.K.C.C.E.G.L.V.C.R.L.W.C.K.K.I.I}$PEPTIDE1,PEPTIDE1,2:R3-16:R3|PEPTIDE1,PEPTIDE1,9:R3-21:R3|PEPTIDE1,PEPTIDE1,15:R3-25:R3$$$V2.0)	12.58 min		7.9 min
CSCC[C@@H]1NC(=O)CNC(=O)[C@H](CCC(=O)O)NC(=O)[C@@H]2CSSC[C@H](NC(=O)[C@@H](N)Cc3ccc(O)cc3)C(=O)N[C@@H](CCC(N)=O)C(=O)N[C@@H](CCCCN)C(=O)N[C@@H](Cc3c[nH]c4ccccc34)C(=O)N[C@@H](CCSC)C(=O)N[C@@H](Cc3c[nH]c4ccccc34)C(=O)N[C@@H]([C@@H](C)O)C(=O)N[C@H]3CSSC[C@H](NC(=O)[C@H](C(C)C)NC1=O)C(=O)N[C@@H](CCCNC(=N)N)C(=O)N[C@@H](CC(C)C)C(=O)N[C@@H](Cc1c[nH]c4ccccc14)C(=O)N[C@H](C(=O)N[C@@H](CCCCN)C(=O)N[C@@H](CCCCN)C(=O)N[C@@H](CCCCN)C(=O)N[C@@H](CC(C)C)C(=O)N[C@@H](Cc1c[nH]c4ccccc14)C(=O)O)CSSC[C@H](NC(=O)[C@H](CCCCN)NC(=O)[C@H](CCCNC(=N)N)NC(=O)[C@H](CCC(=O)O)NC(=O)[C@H](CO)NC(=O)[C@H](CC(=O)O)NC3=O)C(=O)N2	14.54 min		9.35 min
CSCC[C@@H]1NC(=O)CNC(=O)[C@H](CCC(=O)O)NC(=O)[C@@H]2CSSC[C@H](NC(=O)[C@@H](N)Cc3ccc(O)cc3)C(=O)N[C@@H](CCC(N)=O)C(=O)N[C@@H](CCCCN)C(=O)N[C@@H](Cc3c[nH]c4ccccc34)C(=O)N[C@@H](CCSC)C(=O)N[C@@H](Cc3c[nH]c4ccccc34)C(=O)N[C@@H]([C@@H](C)O)C(=O)N[C@H]3CSSC[C@H](NC(=O)[C@H](C(C)C)NC1=O)C(=O)N[C@@H](CCCNC(=N)N)C(=O)N[C@@H](CC(C)C)C(=O)N[C@@H](Cc1c[nH]c4ccccc14)C(=O)N[C@H](C(=O)N[C@@H](CCCCN)C(=O)N[C@@H](CCCCN)C(=O)N[C@@H](CCCCN)C(=O)N[C@@H](CC(C)C)C(=O)N[C@@H](Cc1c[nH]c4ccccc14)C(N)=O)CSSC[C@H](NC(=O)[C@H](CCCCN)NC(=O)[C@H](CCCNC(=N)N)NC(=O)[C@H](CCC(=O)O)NC(=O)[C@H](CO)NC(=O)[C@H](CC(=O)O)NC3=O)C(=O)N2	14.78 min		9 min
